Measured values: ChEMBL document CHEMBL1152791, “New poly(ADP-ribose) polymerase-1 inhibitors with antioxidant activity based on 4-carboxamidobenzimidazole-2-ylpyrroline and -tetrahydropyridine nitroxides and their precursors” (J Med Chem, 2009)
Active and inactive are the calls of the source. The calls are words filed in the database; no cut-off is given here.

What was measured:
WRL68 = assay: Inhibition of H2O2-induced cell death in human WRL68 cells after 3 hrs by MTT assay; format: functional, cell-based; details: WRL68, 3 h
Summary of the method: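 WRL-68 cells (ATCC) were grown in DMEM with 10% fetal calf serum at 37 °C and 5% CO2, seeded at 2.5 × 10⁴ cells/well and left overnight. They were then exposed to 0.3 mM H2O2 alone or with 0.02–10 µM compound for 3 h, then 0.5% MTT for 3 h. Formazan was dissolved in acidic isopropanol and read at 550 nm. Runs used ≥6 parallels and were repeated 3 times. IC50 is the concentration (µM) halving H2O2-induced death.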

[1] = biological target: Poly [ADP-ribose] polymerase 1 (Rattus norvegicus, UniProt P27008); assay: (§1) Inhibition of rat liver PARP1 by scintillation counting
Sequence of Poly [ADP-ribose] polymerase 1 (P27008 whole entry): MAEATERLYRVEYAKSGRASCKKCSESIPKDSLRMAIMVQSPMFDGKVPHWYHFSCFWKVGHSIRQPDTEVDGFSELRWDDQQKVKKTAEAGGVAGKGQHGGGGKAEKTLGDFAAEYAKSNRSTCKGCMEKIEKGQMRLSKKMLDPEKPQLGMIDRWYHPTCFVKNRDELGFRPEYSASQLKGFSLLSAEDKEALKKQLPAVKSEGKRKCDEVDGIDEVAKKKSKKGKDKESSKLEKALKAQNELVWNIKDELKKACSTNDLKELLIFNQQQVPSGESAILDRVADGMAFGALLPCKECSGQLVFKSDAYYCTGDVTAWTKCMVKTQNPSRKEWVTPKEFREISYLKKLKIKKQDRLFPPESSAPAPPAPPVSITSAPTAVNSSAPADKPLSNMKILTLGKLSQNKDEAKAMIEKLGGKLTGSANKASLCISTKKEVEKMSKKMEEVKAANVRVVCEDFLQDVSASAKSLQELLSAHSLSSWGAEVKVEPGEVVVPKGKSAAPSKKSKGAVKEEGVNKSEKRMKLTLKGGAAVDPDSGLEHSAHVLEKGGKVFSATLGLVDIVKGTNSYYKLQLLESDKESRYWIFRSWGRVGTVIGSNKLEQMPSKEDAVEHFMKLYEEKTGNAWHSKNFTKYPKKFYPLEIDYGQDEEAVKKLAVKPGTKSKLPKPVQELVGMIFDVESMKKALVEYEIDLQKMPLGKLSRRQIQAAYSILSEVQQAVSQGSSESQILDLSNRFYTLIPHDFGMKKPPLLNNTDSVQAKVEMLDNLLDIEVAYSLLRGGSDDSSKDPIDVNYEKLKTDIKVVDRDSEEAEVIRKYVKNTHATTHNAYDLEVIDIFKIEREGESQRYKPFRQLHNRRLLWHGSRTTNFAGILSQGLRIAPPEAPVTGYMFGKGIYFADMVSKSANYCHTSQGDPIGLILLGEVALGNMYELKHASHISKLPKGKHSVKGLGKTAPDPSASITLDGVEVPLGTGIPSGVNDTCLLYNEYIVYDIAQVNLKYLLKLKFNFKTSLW

[2] = Antioxidant activity assessed as hydroxyl radical scavenging activity by fenton reaction; format: functional
Summary of the method: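 Fenton-type hydroxyl radical generation in 2.5 mL of 20 mM potassium phosphate pH 6.8 with 0.1 mM benzoic acid, 0.1 mM H2O2 and 20 µM Fe2+-EDTA. Hydroxybenzoic acid formation followed by fluorescence (ex 305 nm, em 407 nm). IC50 is the concentration (µM) halving the rate of benzoic acid hydroxylation.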

[3] = Toxicity in ip dosed C57BL/6 mouse assessed as mortality measured every 24 hrs for 14 days; format: organism-based; details: in vivo
Summary of the method: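 C57BL/6 mice, groups of eight, given a single intraperitoneal injection of […]. Animals were watched for respiratory, digestive and neurological changes. Deaths were counted every 24 h for 14 days. Animals were kept under standard conditions with tap water and chow ad libitum.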

Rattus norvegicus [4] = assay: Metabolic stability in Wistar rat assessed as nitroxide metabolite level in urine at 8 mg/kg, ip after 4 hrs by EPR spectroscopy; format: ADME, organism-based; parameters: dose 8 mg/kg, route intraperitoneal; details: in vivo
Summary of the method: (§2)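 Male Wistar rats (290–350 g, n = 3/group) were housed singly in metabolic cages and given a single ip dose of the HCl salt dissolved in 1.0 mL 0.9% NaCl. Urine was collected before dosing and from injection to 4 h. Untreated urine was measured by X-band EPR in 50 µL glass capillaries to give the radical concentration.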

Rattus norvegicus [5] = assay: Metabolic stability in Wistar rat assessed as nitroxide metabolite level in urine at 8 mg/kg, ip after 4 hrs by EPR spectroscopy in presence of PbO2; format: ADME, organism-based; parameters: dose 8 mg/kg, route intraperitoneal; details: in vivo
Summary of the method: (§3)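 Male Wistar rats (290–350 g, n = 3/group) were housed singly in metabolic cages and given a single ip dose of the HCl salt in 1.0 mL 0.9% NaCl. For urine collected from 0 to 4 h, 50 mg PbO2 was added per 1 mL, vortexed 1 min and left 10 min. This oxidizes hydroxylamine to nitroxide. A 50 µL portion of supernatant was then measured by X-band EPR.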

Rattus norvegicus [6] = assay: Metabolic stability in Wistar rat assessed as 2-(1-oxyl-2,2,6,6-tetramethyl-1,2,3,6-tetrahydropyridin-4-yl)-1H-benzimidazol-4-carboxylic acid amide radical level in urine at 8 mg/kg, ip after 4 hrs by EPR spectroscopy; format: ADME, organism-based; parameters: dose 8 mg/kg, route intraperitoneal; details: in vivo; summary of the method: as §2
Rattus norvegicus [7] = assay: Metabolic stability in Wistar rat assessed as 2-(1-oxyl-2,2,6,6-tetramethyl-1,2,3,6-tetrahydropyridin-4-yl)-1H-benzimidazol-4-carboxylic acid amide radical level in urine at 8 mg/kg, ip after 4 hrs by EPR spectroscopy in presence of PbO2; format: ADME, organism-based; parameters: dose 8 mg/kg, route intraperitoneal; details: in vivo; summary of the method: as §3
[8] = biological target: Poly [ADP-ribose] polymerase 1 (Rattus norvegicus) (UniProt P27008); assay: as §1
Sequence of Poly [ADP-ribose] polymerase 1 (Rattus norvegicus) (P27008 whole entry): as above

Row | SMILES | IC50 (WRL68) [µM] | IC50 [1] [µM] | IC50 [2] [µM] | also measured
1 | CC1(C)C(c2ccccc2)=C(c2nc3c(C(N)=O)cccc3[nH]2)C(C)(C)N1O | 0.24 | 1.5 | 1.25 | 
2 | CC1(C)C=C(c2nc3c(C(N)=O)cccc3[nH]2)C(C)(C)N1 | 0.62 |  | 2.1 | LD50 at 336 h [3]: 620 mg/kg
3 | CC1(C)c2cc(-c3nc4c(C(N)=O)cccc4[nH]3)sc2C(C)(C)N1O | 40 | 3.4 | 27 | 
4 | CC1(C)C=C(CSc2nc3c(C(N)=O)cccc3[nH]2)CC(C)(C)N1O | 12.7 | 5 | 180 | 
5 | COC(=O)[C@@H]1[C@@H](c2nc3c(C(N)=O)cccc3[nH]2)C(C)(C)N(O)C1(C)C | 11.1 |  | 0.9 | 
6 | CC1(C)NC(C)(C)C(c2nc3c(C(N)=O)cccc3[nH]2)=C1c1cccc(C(F)(F)F)c1 | 32 |  | 13.4 | 
7 | COc1cc(-c2nc3c(C(N)=O)cccc3[nH]2)ccc1OCC1=CC(C)(C)NC1(C)C | 0.101 |  | 3.8 | 
8 | CN1C(C)(C)C=C(c2nc3c(C(N)=O)cccc3[nH]2)C1(C)C | 0.095 |  | 73 | 
9 | CC1(C)NC(C)(C)C(c2nc3c(C(N)=O)cccc3[nH]2)=C1Br | 3.51 |  | 3.4 | 
10 | CC1(C)C=C(c2nc3c(C(N)=O)cccc3[nH]2)CC(C)(C)N1O.Cl |  |  |  | Activity (Rattus norvegicus [4]): 87 nM; Activity (Rattus norvegicus [5]): 116 nM
11 | COC(=O)[C@@H]1[C@@H](c2nc3c(C(N)=O)cccc3[nH]2)C(C)(C)NC1(C)C | 0.33 | 0.216 | 3.1 | 
12 | CC(=O)N1C(C)(C)C=C(c2nc3c(C(N)=O)cccc3[nH]2)C1(C)C | 3.15 |  | 81 | 
13 | CC(C)NC(=O)c1cccc2[nH]c(C3=CC(C)(C)N(O)C3(C)C)nc12 | 3.35 | 10 | 2.1 | 
14 | CC1(C)NC(C)(C)c2cc(-c3nc4c(C(N)=O)cccc4[nH]3)ccc21 | 0.19 | 0.45 | 140 | 
15 | CC1(C)NC(C)(C)C(c2nc3c(C(N)=O)cccc3[nH]2)=C1c1ccccc1 | 3.98 |  | 0.38 | 
16 | CON1C(C)(C)C=C(c2nc3c(C(N)=O)cccc3[nH]2)C1(C)C | 0.0094 |  | 113 | 
17 | CC1(C)C=C(c2nc3c(C(N)=O)cccc3[nH]2)CC(C)(C)N1O | 15.6 | 0.026 | 9.6 | Activity (Rattus norvegicus [6]): 0.7 nM; Activity (Rattus norvegicus [7]): 1.7 nM
18 | CC1(C)C=C(Cn2cnc3c(C(N)=O)cccc32)C(C)(C)N1O | 1.99 | 10 | 1.8 | 
19 | CC1(C)C=C(CSc2nc3c(C(N)=O)cccc3[nH]2)C(C)(C)N1 | 3.14 | 3 | 200 | 

Row | SMILES | IC50 (WRL68) [µM] | IC50 [1] [µM] | IC50 [2] [µM] | also measured
20 | CC1(C)C=C(c2ccc(-c3nc4c(C(N)=O)cccc4[nH]3)cc2)C(C)(C)N1O | 0.033 | 0.078 | 7.2 | 
21 | CC1(C)C=C(c2ccc(-c3nc4c(C(N)=O)cccc4[nH]3)cc2)C(C)(C)N1 | 0.341 |  | 4.5 | 
22 | CC1(C)C=C(c2nc3cc(C(N)=O)ccc3[nH]2)CC(C)(C)N1O | 28.3 |  | 170 | Activity [8]: inactive
23 | CC1(C)C=C(c2nc3c(C(N)=O)cccc3[nH]2)CC(C)(C)N1 | 0.098 |  | 1.6 | LD50 at 336 h [3]: 740 mg/kg
24 | CC1(C)NC(C)(C)c2sc(-c3nc4c(C(N)=O)cccc4[nH]3)cc21 | 6.92 |  | 10.5 | 
25 | CC1(C)C=C(COc2ccc(-c3nc4c(C(N)=O)cccc4[nH]3)cc2)C(C)(C)N1 | 1.61 |  | 4.3 | 
26 | CC1(C)C=C(c2nc3ccccc3[nH]2)CC(C)(C)N1 |  |  | 5.5 | Activity [8]: inactive
27 | CC1(C)C=C(CSc2nc3c(C(N)=O)cccc3[nH]2)CC(C)(C)N1 | 5.57 | 4 | 350 | 
28 | CC1(C)C(c2nc3c(C(N)=O)cccc3[nH]2)=C(c2cccc3c2oc2ccccc23)C(C)(C)N1O | 26.8 | 1.8 | 5.3 | 
29 | CC1(C)NC(C)(C)C(c2cccc3c2oc2ccccc23)=C1c1nc2c(C(N)=O)cccc2[nH]1 | 0.324 | 1.8 | 5.3 | 
30 | COc1cc(-c2nc3c(C(N)=O)cccc3[nH]2)ccc1OCC1=CC(C)(C)N(O)C1(C)C | 10.1 | 0.472 | 14.1 | 
31 | CC1(C)NC(C)(C)c2cc(-c3nc4c(C(N)=O)cccc4[nH]3)ncc21 | 0.08 | 0.47 | 150 | 
32 | CC1(C)C(Br)=C(c2nc3c(C(N)=O)cccc3[nH]2)C(C)(C)N1O | 8.21 | 0.201 | 2.8 | 
33 | CC1(C)C=C(COc2ccc(-c3nc4c(C(N)=O)cccc4[nH]3)cc2)C(C)(C)N1O | 1.61 | 0.564 | 13.2 | 
34 | CC1(C)C=C(CSc2nc3c(C(N)=O)cccc3[nH]2)C(C)(C)N1O | 20.9 | 6 | 200 | 
35 | CC(C)NC(=O)c1cccc2[nH]c(C3=CC(C)(C)NC3(C)C)nc12 | 56.7 | 10 | 2.3 | 
36 | CC1(C)C=C(c2nc3cc(C(N)=O)ccc3[nH]2)CC(C)(C)N1 |  |  | 45 | Activity [8]: inactive
37 | CC1(C)C(c2cccc(C(F)(F)F)c2)=C(c2nc3c(C(N)=O)cccc3[nH]2)C(C)(C)N1O | 60.9 | 0.149 | 11.2 | 
